In ChEMBL document CHEMBL1142136, “Contribution of target gene mutations and efflux to decreased susceptibility of Salmonella enterica serovar typhimurium to fluoroquinolones and other antimicrobials” (2007):

Key:
Format in all cases: functional, Salmonella enterica subsp. enterica serovar Typhimurium
Salmonella typhimurium [1] = experiment: Antimicrobial activity against Salmonella enterica serovar Typhimurium S21 tolC::Kan
Method in brief: (§1)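 MICs by automated broth microdilution panels, interpreted to CLSI broth microdilution standards. Ciprofloxacin additionally tested by agar dilution across 0.0075 to 128 μg/ml. Quality control strains: E. coli ATCC 25922 and 35218, Enterococcus faecalis ATCC 29212, S. aureus ATCC 29213, P. aeruginosa ATCC 27853. Test strains are kanamycin-marked deletion mutants of ground-beef isolate S21.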

Salmonella typhimurium [2] = experiment: Antimicrobial activity against Salmonella enterica serovar Typhimurium S21-1 gyrA+
Method in brief: (§2)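 MICs measured by broth microdilution on the Sensititre automated system and interpreted by CLSI broth microdilution standards. Ciprofloxacin was also tested by agar dilution, widening the range to 0.0075–128 μg/ml. Quality control strains were E. coli ATCC 25922 and 35218, E. faecalis ATCC 29212, S. aureus ATCC 29213 and P. aeruginosa ATCC 27853.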

Salmonella typhimurium [3] = experiment: Antimicrobial activity against Salmonella enterica serovar Typhimurium CHS18 gyrA+ with GyrA S38F mutation; method in brief: as §2
Salmonella typhimurium [4] = experiment: Antimicrobial activity against Salmonella enterica serovar Typhimurium CS9 tolC::Kan with GyrA S83F, D87N, ParC S80I mutation; method in brief: as §2
Salmonella typhimurium [5] = experiment: Antimicrobial activity against Salmonella enterica serovar Typhimurium CHS38 acrAB::Kan with GyrA D87G mutation; method in brief: as §2
Salmonella typhimurium [6] = experiment: Antimicrobial activity against Salmonella enterica serovar Typhimurium CHS14 acrAB::Kan with GyrA D87G mutation; method in brief: as §2
Salmonella typhimurium [7] = experiment: Antimicrobial activity against Salmonella enterica serovar Typhimurium CS9 with GyrA S83F, D87N, ParC S80I mutation; method in brief: as §2
Salmonella typhimurium [8] = experiment: Antimicrobial activity against Salmonella enterica serovar Typhimurium S21-3 gyrA+ with ParC S80I mutation; method in brief: as §2
Salmonella typhimurium [9] = experiment: Antimicrobial activity against Salmonella enterica serovar Typhimurium CS3 with GyrA S83F, D87N, ParC S80I mutation; method in brief: as §2
Salmonella typhimurium [10] = experiment: Antimicrobial activity against Salmonella enterica serovar Typhimurium S21-3 acrAB::Kan with GyrA S83F, ParC S80I mutation; method in brief: as §2
Salmonella typhimurium [11] = experiment: Antimicrobial activity against Salmonella enterica serovar Typhimurium S21-3 tolC::Kan with GyrA S83F, ParC S80I mutation; method in brief: as §2
Salmonella typhimurium [12] = experiment: Antimicrobial activity against Salmonella enterica serovar Typhimurium S21-4 gyrA+ with ParC S80I mutation; method in brief: as §2
Salmonella typhimurium [13] = experiment: Antimicrobial activity against Salmonella enterica serovar Typhimurium S21-3 with GyrA S83F, ParC S80I mutation; method in brief: as §2
Salmonella typhimurium [14] = experiment: Antimicrobial activity against Salmonella enterica serovar Typhimurium S21-2 with GyrA S83F, ParC S80I mutation; method in brief: as §2
Salmonella typhimurium [15] = experiment: Antimicrobial activity against Salmonella enterica serovar Typhimurium S21-1 tolC::Kan with GyrA S83F mutation; method in brief: as §2
Salmonella typhimurium [16] = experiment: Antimicrobial activity against Salmonella enterica serovar Typhimurium S21-4 acrAB::Kan with GyrA S83F, ParC S80I mutation; method in brief: as §2
Salmonella typhimurium [17] = experiment: Antimicrobial activity against Salmonella enterica serovar Typhimurium CS9 acrAB::Kan with GyrA S83F, D87N, ParC S80I mutation; method in brief: as §2
Salmonella typhimurium [18] = experiment: Antimicrobial activity against Salmonella enterica serovar Typhimurium S21 acrAB::Kan; method in brief: as §1
Salmonella typhimurium [19] = experiment: Antimicrobial activity against Salmonella enterica serovar Typhimurium CS3 acrAB::Kan with GyrA S83F, D87N, ParC S80I mutation; method in brief: as §2
Salmonella typhimurium [20] = experiment: Antimicrobial activity against Salmonella enterica serovar Typhimurium S21-2 gyrA+ with ParC S80I mutation; method in brief: as §2
Salmonella typhimurium [21] = experiment: Antimicrobial activity against Salmonella enterica serovar Typhimurium S21-4 tolC::Kan with GyrA S83F, ParC S80I mutation; method in brief: as §2
Salmonella typhimurium [22] = experiment: Antimicrobial activity against Salmonella enterica serovar Typhimurium CS3 tolC::Kan with GyrA S83F, D87N, parC S80I mutation; method in brief: as §2
Salmonella typhimurium [23] = experiment: Antimicrobial activity against Salmonella enterica serovar Typhimurium CHS14 gyrA+ with GyrA D87G mutation; method in brief: as §2
Salmonella typhimurium [24] = experiment: Antimicrobial activity against Salmonella enterica serovar Typhimurium CHS38 tolC::Kan with GyrA D87G mutation; method in brief: as §2
Salmonella typhimurium [25] = experiment: Antimicrobial activity against Salmonella enterica serovar Typhimurium CHS18 tolC::Kan with GyrA S38F mutation; method in brief: as §2
Salmonella typhimurium [26] = experiment: Antimicrobial activity against Salmonella enterica serovar Typhimurium CS1 acrAB::Kan with GyrA S83F, D87N, ParC S80I mutation; method in brief: as §2
Salmonella typhimurium [27] = experiment: Antimicrobial activity against Salmonella enterica serovar Typhimurium S21-2 acrAB::Kan with GyrA S83F, ParC S80I mutation; method in brief: as §2
Salmonella typhimurium [28] = experiment: Antimicrobial activity against Salmonella enterica serovar Typhimurium S21-2 tolC::Kan with GyrA S83F, ParC S80I mutation; method in brief: as §2
Salmonella typhimurium [29] = experiment: Antimicrobial activity against Salmonella enterica serovar Typhimurium CHS14 tolC::Kan with GyrA D87G mutant; method in brief: as §2
Salmonella typhimurium [30] = experiment: Antimicrobial activity against Salmonella enterica serovar Typhimurium CHS38 with GyrA D87G mutation; method in brief: as §2
Salmonella typhimurium [31] = experiment: Antimicrobial activity against Salmonella enterica serovar Typhimurium S21; method in brief: as §2
Salmonella typhimurium [32] = experiment: Antimicrobial activity against Salmonella enterica serovar Typhimurium CS3 gyrA+ with GyrA S83F, D87N, ParC S80I mutation; method in brief: as §2
Salmonella typhimurium [33] = experiment: Antimicrobial activity against Salmonella enterica serovar Typhimurium CHS38 gyrA+ with GyrA D87G mutation; method in brief: as §2
Salmonella typhimurium [34] = experiment: Antimicrobial activity against Salmonella enterica serovar Typhimurium S21-1 GyrA S83F mutant; method in brief: as §2
Salmonella typhimurium [35] = experiment: Antimicrobial activity against Salmonella enterica serovar Typhimurium S21 gyrA+; method in brief: as §2
Salmonella typhimurium [36] = experiment: Antimicrobial activity against Salmonella enterica serovar Typhimurium CHS18 acrAB::Kan with GyrA S38F mutation; method in brief: as §2
Salmonella typhimurium [37] = experiment: Antimicrobial activity against Salmonella enterica serovar Typhimurium CHS14 with GyrA D87G mutation; method in brief: as §2
Salmonella typhimurium [38] = experiment: Antimicrobial activity against Salmonella enterica serovar Typhimurium CHS18 with GyrA S38F mutation; method in brief: as §2
Salmonella typhimurium [39] = experiment: Antimicrobial activity against Salmonella enterica serovar Typhimurium CS1 tolC::Kan with GyrA S83F, D87N, ParC S80I mutation; method in brief: as §2
Salmonella typhimurium [40] = experiment: Antimicrobial activity against Salmonella enterica serovar Typhimurium GyrA S21-1 acrAB::Kan with GyrA S83F mutation; method in brief: as §2
Salmonella typhimurium [41] = experiment: Antimicrobial activity against Salmonella enterica serovar Typhimurium CS9 gyrA+ with GyrA S83F, D87N, ParC S80I mutation; method in brief: as §2
Salmonella typhimurium [42] = experiment: Antimicrobial activity against Salmonella enterica serovar Typhimurium S21-4 with GyrA S83F, ParC S80I mutation; method in brief: as §2
Salmonella typhimurium [43] = experiment: Antimicrobial activity against Salmonella enterica serovar Typhimurium CS1 with GyrA S83F, D87N, ParC S80I mutation; method in brief: as §2
Salmonella typhimurium [44] = experiment: Antimicrobial activity against Salmonella enterica serovar Typhimurium CS1 gyrA+ with GyrA S83F, D87N, ParC S80I mutation; method in brief: as §2

Measured: MIC

C[C@@H]1CN(c2c(F)c(F)c3c(=O)c(C(=O)O)cn(C4CC4)c3c2F)C[C@H](C)N1 [ORBIFLOXACIN]
< 0.15 µg/mL: Salmonella typhimurium [33]
< 0.015 µg/mL: Salmonella typhimurium [1] | Salmonella typhimurium [18] | Salmonella typhimurium [24]
0.5 µg/mL: Salmonella typhimurium [10] | Salmonella typhimurium [11] | Salmonella typhimurium [30] | Salmonella typhimurium [36]
2 µg/mL: Salmonella typhimurium [8] | Salmonella typhimurium [20] | Salmonella typhimurium [34]
0.06 µg/mL: Salmonella typhimurium [5] | Salmonella typhimurium [25]
4 µg/mL: Salmonella typhimurium [4] | Salmonella typhimurium [17] | Salmonella typhimurium [19] | Salmonella typhimurium [22] | Salmonella typhimurium [26] | Salmonella typhimurium [39]
> 16 µg/mL: Salmonella typhimurium [7] | Salmonella typhimurium [9] | Salmonella typhimurium [43]
0.12 µg/mL: Salmonella typhimurium [2] | Salmonella typhimurium [3] | Salmonella typhimurium [15] | Salmonella typhimurium [16] | Salmonella typhimurium [21] | Salmonella typhimurium [23] | Salmonella typhimurium [31] | Salmonella typhimurium [35] | Salmonella typhimurium [40]
16 µg/mL: Salmonella typhimurium [13] | Salmonella typhimurium [14] | Salmonella typhimurium [42]
0.25 µg/mL: Salmonella typhimurium [27] | Salmonella typhimurium [28] | Salmonella typhimurium [32] | Salmonella typhimurium [41] | Salmonella typhimurium [44]
0.03 µg/mL: Salmonella typhimurium [6] | Salmonella typhimurium [29]
1 µg/mL: Salmonella typhimurium [37] | Salmonella typhimurium [38]
8 µg/mL: Salmonella typhimurium [12]
